Test results taken from ChEMBL document CHEMBL1144067, “Cancer chemopreventive agents (antitumor-promoters) from Ajuga decumbens” (J Nat Prod, 1999).

Tests used:
[1] = Cytotoxicity against human Raji cells assessed as cell viability at 10 molar ratio after 48 hrs; assay type: cell-based; settings: read-out: Activity
Procedure, shortened: (§1)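 Raji cells (EBV genome-carrying, Burkitt's lymphoma-derived) grown in RPMI-1640 and incubated 48 h at 37 °C with 4 mmol n-butyric acid, 32 pmol TPA (20 ng/mL) and test agent at 10–1000 mol ratio/TPA (0.32–32 nmol). Viability given as percentage of Raji cells; n = 3, ±S.D.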

Raji [2] = assay: Inhibition of 12-O-tetradecanoylphorbol-13-acetate induced EBV-early antigen activation in human Raji cells at 10 molar ratio relative to control; assay type: cell-based; settings: human gammaherpesvirus 4
Procedure, shortened: (§2)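 Raji cells in RPMI-1640 treated 48 h at 37 °C with n-butyric acid (4 mmol), TPA (32 pmol = 20 ng/mL) and test agent at 10, 100, 500 or 1000 mol ratio/TPA (0.32–32 nmol). EA-positive cells in smears detected by indirect immunofluorescence; induction expressed relative to TPA positive control (100%), n = 3, ±S.D.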

Raji [3] = assay: Inhibition of 12-O-tetradecanoylphorbol-13-acetate induced EBV-early antigen activation in human Raji cells at 1000 molar ratio relative to control; assay type: cell-based; settings: human gammaherpesvirus 4; procedure, shortened: as §2
[4] = Cytotoxicity against human Raji cells assessed as cell viability at 1000 molar ratio after 48 hrs; assay type: cell-based; settings: read-out: Activity; procedure, shortened: as §1
Raji [5] = assay: Inhibition of 12-O-tetradecanoylphorbol-13-acetate induced EBV-early antigen activation in human Raji cells at 500 molar ratio relative to control; assay type: cell-based; settings: human gammaherpesvirus 4; procedure, shortened: as §2
[6] = Cytotoxicity against human Raji cells assessed as cell viability at 100 molar ratio after 48 hrs; assay type: cell-based; settings: read-out: Activity; procedure, shortened: as §1
[7] = Cytotoxicity against human Raji cells assessed as cell viability at 500 molar ratio after 48 hrs; assay type: cell-based; settings: read-out: Activity; procedure, shortened: as §1
Raji [8] = assay: Inhibition of 12-O-tetradecanoylphorbol-13-acetate induced EBV-early antigen activation in human Raji cells at 100 molar ratio relative to control; assay type: cell-based; settings: human gammaherpesvirus 4; procedure, shortened: as §2
Mus musculus [9] = assay: Inhibition of DMBA-induced/TPA-promoted carcinogenesis in mouse assessed as number of skin papillomas per mouse at 85 nmol administered twice weekly after 1 week of initiation for 10 weeks; assay type: functional
Procedure, shortened: (§3)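 Female SPF ICR mice, 6 weeks old, 15 per group, backs shaved; single topical DMBA initiation (100 μg, 390 nmol) in 0.1 mL acetone. From 1 week after, promotion with TPA 1.7 nmol twice weekly, plus 85 nmol test agent. Papilloma incidence and number per mouse monitored weekly for 20 weeks.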

Mus musculus [10] = assay: Inhibition of DMBA-induced/TPA-promoted carcinogenesis in mouse assessed as number of skin papillomas per mouse at 85 nmol administered twice weekly after 1 week of initiation for 20 weeks; assay type: functional; procedure, shortened: as §3
Mus musculus [11] = assay: Inhibition of DMBA-induced/TPA-promoted carcinogenesis in mouse assessed as number of mouse bearing papillomas at 85 nmol administered twice weekly after 1 week of initiation for 10 weeks; assay type: functional; set-up: scale not given: the % may be the effect or the level left; procedure, shortened: as §3
Mus musculus [12] = assay: Inhibition of DMBA-induced/TPA-promoted carcinogenesis in mouse assessed as number of mouse bearing papillomas at 85 nmol administered twice weekly after 1 week of initiation for 17 weeks; assay type: functional; set-up: scale not given: the % may be the effect or the level left; procedure, shortened: as §3
Mus musculus [13] = assay: Inhibition of DMBA-induced/TPA-promoted carcinogenesis in mouse assessed as number of mouse bearing papillomas at 85 nmol administered twice weekly after 1 week of initiation for 8 weeks; assay type: functional; set-up: scale not given: the % may be the effect or the level left; procedure, shortened: as §3

Row | Compound | viability at 48 h, 10 molar ratio [1] [%] | EBV-EA activation relative to TPA control (Raji [2]) [%] | EBV-EA induction remaining (% of TPA control) (Raji [3]) [%] | viability at 48 h, 1000 molar ratio [4] [%] | EBV-EA induction remaining (% of TPA control) (Raji [5]) [%] | viability at 48 h, 100 molar ratio [6] [%] | viability at 48 h, 500 molar ratio [7] [%] | EBV-EA induction remaining (% of TPA control) (Raji [8]) [%] | Activity (Mus musculus [9]) | Activity (Mus musculus [10]) | Activity (Mus musculus [11]) [%] | Activity (Mus musculus [12]) [%] | Activity (Mus musculus [13]) [%]
1 | CCC1=C(C)C(=O)O[C@@H]([C@](C)(O)[C@H]2CC[C@@]3(O)C4=CC(=O)[C@@H]5C[C@@H](O)[C@@H](O)C[C@]5(C)[C@H]4CC[C@]23C)C1 | > 80 | 100 | 17.5 | 60 | 58.2 | > 80 | > 80 | 81 | – | – | – | – | –
2 | C/C=C(/C)C(=O)O[C@@H](C[C@@]1(C)[C@H](C)C[C@H](OC(C)=O)[C@]2(COC(C)=O)[C@@H]1[C@H](OC(=O)/C(C)=C\C)CC[C@]21CO1)C1=CC(=O)OC1 | > 80 | 100 | 18.4 | 70 | 47.2 | > 80 | > 80 | 71.5 | – | – | – | – | –
3 | CC(=O)OC[C@@]12[C@@H](OC(C)=O)C[C@@H](C)[C@](C)(C[C@H](OC(C)=O)C3=CC(=O)OC3)[C@H]1[C@H](OC(C)=O)CC[C@]21CO1 [AJUGAPANTIN A] | > 80 | 100 | 10.6 | 70 | 54.7 | > 80 | > 80 | 79.2 | – | – | – | – | –
4 | CC(C)(O)CC[C@@H](O)[C@](C)(O)[C@H]1CC[C@@]2(O)C3=CC(=O)[C@]4(O)C[C@@H](O)[C@@H](O)C[C@]4(C)[C@H]3CC[C@]12C [POLYPODINE B] | > 80 | – | – | 70 | – | > 80 | > 80 | – | – | – | – | – | –
5 | C=C(CO)C(CC)C[C@@H](O)[C@@](C)(O)[C@H]1CC[C@@]2(O)C3=CC(=O)[C@@H]4C[C@@H](O)[C@@H](O)C[C@]4(C)[C@H]3CC[C@]12C (some centres not stated) | > 80 | 95.8 | 4.6 | 70 | 49.1 | > 80 | > 80 | 72.6 | – | – | – | – | –
6 | CC1(C)C[C@H](O)C[C@@]2(C)OC(=O)C=C12 [LOLIOLIDE] | > 80 | 88 | 5.1 | 60 | 26.8 | > 80 | > 80 | 59.6 | – | – | – | – | –
7 | COc1cc(C(=O)O)ccc1O [VANILLIC ACID] | > 80 | 90.2 | 0 | 60 | 46.2 | > 80 | > 80 | 73.9 | – | – | – | – | –
8 | C[C@@H]1C(=O)O[C@H](C)[C@H]1CC(=O)[C@](C)(O)[C@H]1CC[C@@]2(O)C3=CC(=O)[C@@H]4C[C@@H](O)[C@@H](O)C[C@]4(C)[C@H]3CC[C@]12C | > 80 | 100 | 20.9 | 60 | 61.9 | > 80 | > 80 | 84.5 | – | – | – | – | –
9 | CC(C)(O)CC[C@@H](O)[C@@](C)(O)[C@H]1CC[C@@]2(O)C3=CC(=O)[C@@H]4C[C@@H](O)[C@@H](O)C[C@]4(C)[C@H]3CC[C@]12C | > 80 | 100 | 0 | 70 | 73.7 | > 80 | > 80 | 90.1 | – | – | – | – | –
10 | C/C=C(/C)C(=O)O[C@@H]1CC[C@]2(CO2)[C@]2(COC(C)=O)[C@@H](OC(C)=O)C[C@@H](C)[C@](C)(C[C@H](OC(C)=O)C3=CC(=O)OC3)[C@@H]12 | > 80 | 100 | 0 | 60 | 42.6 | > 80 | > 80 | 73.5 | – | – | – | – | –
11 | CC1(C)[C@@H](O)CC[C@]2(C)[C@H]3C(=O)C=C4[C@@H]5C[C@@](C)(C(=O)O)CC[C@]5(C)CC[C@@]4(C)[C@]3(C)CC[C@@H]12 [ENOXOLONE] | – | – | – | – | – | – | – | – | 4 | 9 | – | – | –
12 | C/C=C(/C)C(=O)O[C@@H]1CC[C@]2(CO2)[C@]2(COC(C)=O)[C@@H](OC(C)=O)C[C@@H](C)[C@](C)(C[C@H](O)C3=CC(=O)OC3)[C@@H]12 | > 80 | 100 | 0 | 50 | 55.8 | > 80 | > 80 | 76.3 | – | – | – | – | –
13 | C=C(C)C(C[C@@H](O)[C@@](C)(O)[C@H]1CC[C@@]2(O)C3=CC(=O)[C@@H]4C[C@@H](O)[C@@H](O)C[C@]4(C)[C@H]3CC[C@]12C)C(C)O (some centres not stated) [DECUMBESTERONE] | > 80 | 100 | 0 | 70 | 24.7 | > 80 | > 80 | 66 | – | – | – | – | –
14 | C[C@@H]1C(=O)O[C@H](C)[C@H]1C[C@@H](O)[C@](C)(O)[C@H]1CC[C@@]2(O)C3=CC(=O)[C@]4(O)C[C@@H](O)[C@@H](O)C[C@]4(C)[C@H]3CC[C@]12C | > 80 | 100 | 0 | 70 | 51.9 | > 80 | > 80 | 80.2 | – | – | – | – | –
15 | O=c1cc(-c2ccc(O)cc2)oc2cc(O)cc(O)c12 [APIGENIN] | > 80 | 100 | 31.5 | 50 | 65.9 | > 80 | > 80 | 83.7 | – | – | – | – | –
16 | C[C@@H]1C(=O)O[C@H](C)[C@H]1C[C@@H](O)[C@](C)(O)[C@H]1CC[C@@]2(O)C3=CC(=O)[C@@H]4C[C@@H](O)[C@@H](O)C[C@]4(C)[C@H]3CC[C@]12C [CYASTERONE] | > 80 | 94.6 | 0 | 70 | 36.2 | > 80 | > 80 | 75.2 | 2.5 | 7 | 60 | 80 | 43
17 | CC(C)(O)CC[C@@H](O)[C@@](C)(O)[C@H]1CC[C@@]2(O)C3=CC(=O)[C@]4(O)C[C@@H](O)[C@@H](O)C[C@]4(C)[C@H]3CC[C@]12C | – | 100 | 0 | – | 23.4 | – | – | 65.9 | – | – | – | – | –
